Test results as given in article PMC3081996 (Bioorganic & medicinal chemistry letters, 2010).
“Also recorded” adds a separate entry of the source.

Legend:
Format in all cases: biochemical
[1] = biological target: T1, human TG2 (Homo sapiens, UniProt P21980); experiment: GDH-coupled deamidation assay with Cbz-Gln-Gly; conditions: for GDH-coupled assay α (ratio Ki’/Ki): Table 4, [TG2] = 0.5 µM, mixed inhibition model
T1 sequence (P21980 1-687): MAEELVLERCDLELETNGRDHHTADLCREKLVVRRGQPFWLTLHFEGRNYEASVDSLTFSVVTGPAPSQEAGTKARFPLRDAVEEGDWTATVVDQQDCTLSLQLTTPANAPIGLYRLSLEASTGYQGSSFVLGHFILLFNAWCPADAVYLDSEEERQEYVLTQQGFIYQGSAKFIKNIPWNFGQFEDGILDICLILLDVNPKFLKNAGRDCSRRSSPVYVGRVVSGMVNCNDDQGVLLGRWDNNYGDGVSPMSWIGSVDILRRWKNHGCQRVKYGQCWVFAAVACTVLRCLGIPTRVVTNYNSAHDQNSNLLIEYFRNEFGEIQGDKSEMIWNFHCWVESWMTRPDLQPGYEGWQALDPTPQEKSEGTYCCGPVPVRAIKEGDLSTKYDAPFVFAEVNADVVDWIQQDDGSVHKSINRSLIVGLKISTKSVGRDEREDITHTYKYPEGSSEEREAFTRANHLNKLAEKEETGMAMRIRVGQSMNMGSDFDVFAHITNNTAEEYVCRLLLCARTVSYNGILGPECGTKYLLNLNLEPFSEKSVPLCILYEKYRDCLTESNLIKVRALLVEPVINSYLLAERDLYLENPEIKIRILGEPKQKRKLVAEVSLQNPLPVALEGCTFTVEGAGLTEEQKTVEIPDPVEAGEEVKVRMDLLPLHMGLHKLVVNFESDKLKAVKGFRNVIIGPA

[2] = biological target: T1, human TG2; experiment: direct fluorometric assay; conditions: for partial inhibition activity (in words): fluorometric assay; for Fluorescent assay α (ratio Ki’/Ki): Table 4, [TG2] = 15 nM, mixed inhibition model; for binding character in mixed inhibition model (in words): compounds that did not exhibit partial inhibition
Method in brief: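 Direct fluorometric assay following release of 7-hydroxycoumarin from an ester substrate by human TG2 at 15 nM. Ki and Ki' are fitted to a mixed inhibition model, with α = Ki'/Ki. A larger α means more competitive inhibition, α = 1 means simple non-competitive, and α < 1 means increasingly uncompetitive.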

[3] = biological target: T1, human TG2; experiment: preliminary screening of isatins as TG2 inhibitors
Method in brief: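 Coupled GDH assay of TG2-catalysed deamidation of the substrate ZQG, with human TG2 at 0.5 µM. Inhibition by isatin-derived test compounds is read as IC50.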

Row | Structure (SMILES) | TG2 inhibitory activity (in words) ([1]; GDH-coupled assay) | GDH-coupled assay α (ratio Ki’/Ki) [1] | further results
1 | O=C1Nc2ccccc2/C1=C1\C(=O)Nc2ccccc21 [Compound 8, isoindigotin] | promising inhibitors | – | –
2 | CC(=O)/C=C1/C(=O)Nc2cc(F)ccc21 [Compound 12] | – | > 100 | –
3 | O=C1C(=O)N(CN2C(=O)C(=O)c3ccccc32)c2ccccc21 [Compound 6] | active | – | –
4 | COc1ccncc1C(=O)/C=C1/C(=O)Nc2cccc(Cl)c21 [Compound 19] | – | – | partial inhibition activity (in words) [2]: partial inhibition activity
5 | Cc1cc(C)c(CN2C(=O)C(=O)c3ccccc32)cc1CN1C(=O)C(=O)c2ccccc21 [Compound 4] | active | – | –
6 | O=C1Nc2ccc(I)cc2C1=O [5-iodo] | – | – | IC50 [3]: 65 to 450 µM
7 | O=C1Nc2ccc(Br)cc2/C1=C\C(=O)c1cccnc1 [Compound 43] | – | > 100 | Fluorescent assay α (ratio Ki’/Ki) [2]: 4.4; binding character in mixed inhibition model (in words) [2]: non-competitive binding character
8 | O=C1Nc2ccccc2/C1=C1/Nc2ccccc2C1=O [Compound 7, indirubin] | inactive | – | –
9 | O=C1Nc2ccc(Cl)cc2C1=O [5-chloro] | – | – | IC50 [3]: 65 to 450 µM
10 | O=C1Nc2c(F)cc(F)cc2C1=O [5,7-difluoroisatin] | – | – | IC50 [3]: 65 to 450 µM
11 | O=C(/C=C1/C(=O)N(Cc2ccccc2)c2cccc(Cl)c21)c1cccnc1 [Compound 33] | – | 1.8 | Fluorescent assay α (ratio Ki’/Ki) [2]: 3.6; binding character in mixed inhibition model (in words) [2]: non-competitive binding character
12 | Nc1ccc(C(=O)/C=C2/C(=O)Nc3cccc(Cl)c32)cc1 [Compound 27] | – | – | partial inhibition activity (in words) [2]: partial inhibition activity
13 | CC(=O)/C=C1/C(=O)Nc2ccccc21 [Compound 9] | promising inhibitors | – | –
14 | O=C1Nc2ccc(Br)cc2C1=O [5-bromo] | – | – | IC50 [3]: 65 to 450 µM
15 | O=C1Nc2c(Cl)cccc2/C1=C\C(=O)c1cccnc1 [Compound 48] | – | – | partial inhibition activity (in words) [2]: partial inhibition activity
16 | CC(=O)/C=C1/C(=O)Nc2ccc(Cl)cc21 [Compound 11] | – | > 100 | –
17 | O=C1Nc2cccc(Cl)c2/C1=C\C(=O)c1ccc(Cl)cc1 [Compound 22] | – | – | partial inhibition activity (in words) [2]: partial inhibition activity
18 | O=C1Nc2cc(Br)ccc2/C1=C\C(=O)c1cccnc1 [Compound 47] | nearly as potent as compound 16 | – | partial inhibition activity (in words) [2]: partial inhibition activity

The next lines start with results.

Row | TG2 inhibitory activity (in words) ([1]; GDH-coupled assay) | GDH-coupled assay α (ratio Ki’/Ki) [1] | Structure (SMILES) | further results
19 | – | > 100 | O=C1Nc2cccc(Cl)c2/C1=C\C(=O)c1cccnc1 [Compound 16] | –
20 | – | > 100 | CN1C(=O)/C(=C/C(=O)c2cccnc2)c2c(Cl)cccc21 [Compound 28] | –
21 | nearly as potent as compound 16 | 0.86 | O=C1Nc2cc(Cl)ccc2/C1=C\C(=O)c1cccnc1 [Compound 46] | mode of inhibition (Lineweaver-Burk analysis) ([1]; GDH-coupled assay): non-competitive, allosteric mode of action; also recorded: non-competitive inhibitory character
22 | – | > 100 | O=C1Nc2ccccc2/C1=C\C(=O)c1cccnc1 [Compound 40] | loss in potency relative to compound 16 ([1]; GDH-coupled assay IC50): > 20 fold
23 | – | > 100 | CC(=O)/C=C1/C(=O)Nc2cccc(Cl)c21 [Compound 10] | –
24 | – | > 100 | O=C1Nc2cccc(Cl)c2/C1=C\C(=O)c1ccccc1 [Compound 20] | –
25 | sub-micromolar inhibitor | > 100 | O=C1Nc2cccc(Br)c2/C1=C\C(=O)c1cccnc1 [Compound 41] | Fluorescent assay α (ratio Ki’/Ki) [2]: 2.6; binding character in mixed inhibition model (in words) [2]: non-competitive binding character
